# Tested on: MS2 coat protein
# Experiment: apparent Kd, MS2 coat protein; higher = weaker binding; RNA-MaP array; FMN 200 µM where present
# Procedure, shortened: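 In 100 mM Tris-HCl pH 7.5, 80 mM KCl, 4 mM MgCl2, BSA, DTT, yeast tRNA and Tween-20, SNAP-549-labelled MS2 coat protein was titrated from 0.7 or 1.5 nM, doubling to 3 µM, over designs transcribed by stalled E. coli RNA polymerase on Illumina sequencing-chip clusters. This was done first without ligand, then with ligand held constant. After green signal was normalised to red-channel RNA signal and control-cluster median Fmax, the apparent Kd was taken as the median of filtered per-cluster binding-curve fits.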
# [1] = designed as: OFF switch for flavin mononucleotide, no ligand
# [2] = ligand present: flavin mononucleotide, designed as: OFF switch for flavin mononucleotide
# [3] = designed as: ON switch for flavin mononucleotide, no ligand
# [4] = ligand present: flavin mononucleotide, designed as: ON switch for flavin mononucleotide
Sequence,apparent Kd [1] [nM],apparent Kd [2] [nM],apparent Kd [3] [nM],apparent Kd [4] [nM]
GGAUAGGACAGAGGAUAUACGUGCUAGAGAUACUAGCUAAAUUUCCUCACAUGAGGAUCACCCAUGUAGAAGGCUGUCCUAUCG,15,412,,
AGUUUAUAUCGAGGAUAUAAGUCUAGGACAUGAGGAUCACCCAUGUAUGUCUUAGAAGGCGAUAUAAACAGCCUGUUACAGGCA,,,31.5,7.04
GGUAUUCGAGGAUAUCGCAAACGAGACAUGAGGAUCACCCAUGUCCCUCAUGCUUGUCGGCGAGAAGGCGACAAGC,14.8,17.7,,
AGUCGGAGCAGAGGAUAUAUACAUGAGGAUCACCCAUGUAAAUGGAAUAGCUGGAAACAGCAAGUAUAGAAGGCUGCUCCGACA,39.5,118,,
GUAGCACAAGCAAAUGUAACAUGAGGAUCACCCAUGUGUUAUGAGGAUAUGGAUGUGAAGUUAAUCCAGAAGGCAUUAUGCUAC,,,25.2,13.2
GAGAUGUGAGGAUAUCUAGACCGCGGCAGAGCUGCGGUCCGAGAGAAGGCACAUGAGGAUCACCCAUGUGAUGA,57,207,,
GCCAGUUAUGUAGGAUAUGCGAGGCGAGCCUGAGCAGAAGGACAUGAGGAUCACCCAUGUAUUGCGGUUUAAGUUCUGAUCGCU,22.2,47.2,,
AGUAAGCUUGAGAAGGUGAAGUGGAAACAUGAGGAUCACCCAUGUAUUAGGAAGCCUGGUUUUGUCAAGGAUAUCGGGUUUACA,,,12.2,12.6
ACUUAUAGAGGAUAUACAGUAUAUUACAUGAGGAUCACCCAUGUUCUUCAAUGUAUAUAUGUAGAAGGCUAAGGAA,206,541,,
AUCAGCUCGUCAGGAUAUACGUCACUGCAUCAGCAGUGUGGUAAGAUCACAUGAGGAUCACCCAUGUAGAAGGGACGAGCUGAU,22.9,139,,
UCGAAGUCCGCCGGACGGCGAGCGAGAAGGCACAAUGAAACGACUCUACAUGAGGAUCACCCAUGUGAGGAUAUCGCGACCUAG,8.27,57.7,,
ACGCUUUGGGAGAAGGUACGUGAAGUAUUAUCCACAUGAGGAUCACCCAUGUAAGGAUAUCCCGGCGUGAAAUAGGCUACAGCA,4.77,11.3,,
UGCAUGCUAGGAUAUACGGGACAUUAGGGUUCGUCGUGUGGACAUGAGGAUCACCCAUGUAGAAGGAGCGUGCU,90,345,,
CAAAGCAGUAAGGAUAUAUGGUAGCCAGUUACCGUAGAAGGUAUAACAUGAGGAUCACCCAUGUCCAUAUGAUU,56.8,57.7,,
AUUUUUUAUGUAGGAUAUGCUUGUGGUAAGAUAGCAGAAGGACAUGAGGAUCACCCAUGUUAAUGAUAGAGAUUUUAUGUUGGU,38.8,58.8,,
GCAAUAGCAUGAGGAUAUGCUGGAGUUUAGACAGUAGAAGGCAUGUCAUAAGACAUGAGGAUCACCCAUGUAAUUACAAUAGCA,,,45.9,22.1
UGUCCAUAGCAGAAGGACAUGAAUAAACGUGAAAACAUGAGGAUCACCCAUGUAGGAUAUGCUAUGGACUAAGAGCGAAAGCUC,34.7,494,,
CGGGCACAUGAGGAUCACCCAUGUCAGGAUAUCGGCCGGCGGCCGCCGGGCCGCCGGCCGAGAAGGGACGCCCG,16.4,18.7,,
AGGGUAUGAACAUGAGGAUCACCCAUGUACCAGGAAACGAAUGAGGAUAUCGAUAGCAAAGCUAUCGAGAAGGCAUGGGACCCU,,,318,62.2
AAAGAAACAGGAUAUGUAGGCUGCGACAUGAGGAUCACCCAUGUGUCGGUAUACAGUCCUAUAGAAGGGUUAUGAC,15.5,20.1,,
GACAGGGAUUCAGGAUAUAUUAGCCGAGGCCGAGUAGAAGGGAAAUCCUGACAUGAGGAUCACCCAUGUCGACCCGCCUUCCUU,,,50.7,51.9
GUCUUCCUAGGAUAUACAUGAGGAUCACCCAUGUACAGUUUCGUCUUGGGAUACUCGCGUAGAAGGAGGUGGAU,31.9,23.4,,
UAUCCACAUGAGGAUCACCCAUGUGAGGAUAUGUCCAUAUUCGGCAAAUCGGAUAUGGACAGAAGGCACACCGG,36.9,103,,
UAUAUAUAGUAAGGAUAUGUAUUUAUUUUAUUAACAGAAGGUACUGACAUGAGGAUCACCCAUGUUUUAGUGUGGGCAUGUAGA,103,146,,

Sequence,apparent Kd [1] [nM],apparent Kd [2] [nM],apparent Kd [3] [nM],apparent Kd [4] [nM]
ACAUGAGGAUCACCCAUGUAUUACAUGGUUAAGUUUAUUAACAGAAGGCGAAAUUACCACUUUUUCGAGGAUAUGUAUUCUAUU,35.7,60.8,,
UGAUCAAAUGUCAGGAUAUGCUGUUGUAAUCAACAGCAGAAGGGACAUGAGGAUCACCCAUGUCUUGUCGAUUU,12.9,37.3,,
CGUUAUAACGAGAAGGCUGUCUGCAGUCCAGACGGAGGAUAUCGAGAAGACAUGAGGAUCACCCAUGUACGCUGGUGUCUUCAU,25.4,189,,
CAUUGCGGAGGAUAUAGGCCGUAAUACAUGAGGAUCACCCAUGUGCCGCUGUAUAAUUCCCUAGAAGGUUGCCAUC,15.4,15.7,,
GCACUGGAUGUAGGAUAUCAGGACGAUAAGUCCUGAGAAGGACAUGAGGAUCACCCAUGUACUCAAAACCAGUGCUAUAAUAUA,15.6,23.8,,
UUUCAGCAAGGAUAUACGGGCUGUGCUUUUCAUUUCUUACAACAUGAGGAUCACCCAUGUAGAAGGUGCUUCUU,297,736,,
CCUUCACAUGAGGAUCACCCAUGUCAGGAUAUCUCAGUGCAUCCACACGGACGCAUCAAGAGAAGGGACAAAAC,46.4,53.6,,
UAGGUACAUGAGGAUCACCCAUGUGGGUCGGUCACAGGAUAUCGCCGUGGGCCCAGGCGGCGAGAAGGGUGCCGGU,,,277,34.8
CCCUCAACAUGAGGAUCACCCAUGUAGGAUAUCGCUAUUGUAAUCAUGAAACAUGAUUACAAUAGCGAGAAGGACAUAUGUCCC,13.8,15.3,,
GGUACUCAAAGAGUACCAAUACGAACAUGAGGAUCACCCAUGUAGGAUAUGCAAAAGCCGGAGUAGCAGAAGGACAUGUGCCUA,12.6,46.4,,
UAGGUCGACGUAGGAUAUGUAGGAUAUUCCUACAUGAGGAUCACCCAUGUUGAAAUGGAAGAAGGACAGAAGGACGUUGACCUU,,,56.7,13.6
GUACCUUAUGAGAAGGCGAUCAUAAAACGUGAUCGAGGAUAUCAUGUAAACAUGAGGAUCACCCAUGUAUGGGUAUUAUGGUAC,,,61.7,18.4
AGUGUGUGGCAGGAUAUUCCGGUCGUGAGUCGGGAAGAAGGGUCUACAUGAGGAUCACCCAUGUGAGCGGUUGA,317,360,,
UGAUACAUGAGGAUCUCCCAUGACAUGAGGAUCACCCAUGUGCAGGAUAUACGUGUUAUAAUAUAGUAGAAGGGCAGUCUAUGU,133,199,,
UAUAUUUAUGUAGGAUAUGGUAUACAAAGUAUACCAGAAGGACAUGAGGAUCACCCAUGUAUGAAAUUCCAUAAUUGCCGUGUA,16.1,16.4,,
AUAGAAAGAUUAAUAUGAUUACAUGAGGAUCACCCAUGUAUAUAGGAUAUCGACGUCAAUGACGUCGAGAAGGAUAUACAUAAU,27.6,90.4,,
CGUUAAUAUCGAGGAUAUGUCUAGACACAUGAGGAUCACCCAUGUAUGUGUAUAGAAGGCGAUAUUAACAGCAUGUUACAUGCA,,,43,15.6
AAGUACCGGUGAGGAUAUUUUUAAUAGAACUUUAUGAUAUACAUGAGGAUCACCCAUGUUACUUUAAAGAAGGCAUCGGAUAAA,18.3,14.6,,
UAAUCGUUGCAGAAGGUUAUUAUUUUAUCGUGUCUCUUAACAUGAGGAUCACCCAUGUUUUUGAUGAAGGAUAUGCAACGGUAG,7.54,7.09,,
AUCAGCUCGUCAGGAUAUACGUCACUGCGCCAGCAGUGUGGUAAGAUCACAUGAGGAUCACCCAUGUAGAAGGGACGAGCUGAU,15,242,,
CGCAAACAUGAGGAUCACCCAUGUCAAUGUGAUCAAGGAUAUGGGUUCCUAAACGGAACACCAGAAGGUGAGUAGA,,,85.2,23.8
GCCAUCGCAUGAGGAUAUGCUCCGGUUUCCGGAGCAGAAGGCAUGUCGUUAGACAUGAGGAUCACCCAUGUAGUUAAGAUGGCA,,,999,41.1
UGUCGGAGCAGAGGAUAUACAUGAGGAUCACCCAUGUAAUAAAGUGAAGCCUGGAAACGGGCAAUGUAGAAGGCUGCUCCGACA,11.3,87.8,,
GCGUACAUAUCAGGAUAUCAUUGAAUGGAUUAACACAGUGAAUACAUGAGGAUCACCCAUGUGCUUGAGAAGGGAUUACUACGC,11.1,10.4,,
